Hits are enriched below; roughly 4.5% of the tested compounds scored in any of these assays.
GPR7 antagonist: GPR7 receptor antagonists, primary screen, cell-based, fluorescence, single concentration | inhibition, % at 4.4 µM | Neuropeptides B/W receptor type 1 (Homo sapiens), P48145 | hit rate 1.1% among 290,000 | GPR7-expressing cells, fluorescence antagonist assay; in the data active = inhibition above about 16%, passing the limit was not always enough;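 also: cells stimulated with the agonist NPW; 0% = agonist with vehicle and 100% = vehicle without agonist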
Target sequence (P48145 whole entry, looked up): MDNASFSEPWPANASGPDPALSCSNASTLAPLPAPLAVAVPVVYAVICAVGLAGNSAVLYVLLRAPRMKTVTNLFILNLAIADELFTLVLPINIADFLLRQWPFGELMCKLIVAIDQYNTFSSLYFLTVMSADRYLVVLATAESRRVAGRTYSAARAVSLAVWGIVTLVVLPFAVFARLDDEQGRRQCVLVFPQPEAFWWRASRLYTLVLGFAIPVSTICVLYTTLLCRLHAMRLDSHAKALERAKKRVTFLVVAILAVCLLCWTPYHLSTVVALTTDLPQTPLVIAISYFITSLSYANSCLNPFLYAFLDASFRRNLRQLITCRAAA
OX1R antag-1: antagonists of human orexin 1 receptor (OX1R). Orexin/Hypocretin receptor type 1 (Homo sapiens), O43613. OX1R-expressing cells, FRET antagonist read-out. inhibition, % at 6.6 µM. hit rate 1.8% among 330,000; in the data active = inhibition mostly above about 38%, no sharp cut-off; inactive = mostly below about 40%;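 also: 0% = agonist challenge alone and 100% = reference antagonist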
Target sequence (O43613 whole entry, looked up): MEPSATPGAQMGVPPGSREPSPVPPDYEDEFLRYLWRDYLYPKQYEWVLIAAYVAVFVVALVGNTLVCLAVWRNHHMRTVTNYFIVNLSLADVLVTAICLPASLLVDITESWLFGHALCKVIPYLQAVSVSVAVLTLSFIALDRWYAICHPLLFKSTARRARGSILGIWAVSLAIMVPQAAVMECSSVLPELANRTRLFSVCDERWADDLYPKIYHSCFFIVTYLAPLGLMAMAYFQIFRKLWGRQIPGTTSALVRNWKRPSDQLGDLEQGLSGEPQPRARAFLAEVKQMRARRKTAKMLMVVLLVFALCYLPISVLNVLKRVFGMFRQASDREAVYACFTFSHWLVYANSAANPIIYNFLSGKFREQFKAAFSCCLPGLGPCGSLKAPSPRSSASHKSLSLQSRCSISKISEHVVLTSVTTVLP
TAAR1 antagonist: human TAAR1 antagonists, primary screen, Fluo-8 calcium fluorescence, CHO RD-HGA16 cells. Trace amine-associated receptor 1 (Homo sapiens), Q96RJ0. antagonist. inhibition, % at 3 µM. hit rate 1.5% among 360,000;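 active = inhibition above a per-plate cutoff, the mean inhibition of test compounds on that plate plus 3 SD, cut at about 49% in these data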;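 also: 0% = DMSO plus EC80 beta-PEA response and 100% = DMSO alone without agonist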
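Test system: CHO RD-HGA16 cells bearing hTAAR1 | Reagent: β-PEA, EC80 | Compound dosing: 3 µM, single point | Schedule: Dye loading 75 min at 37 °C, then 30 min room temperature | Signal: Calcium fluorescence with Fluo-8 | Evaluation: Percent inhibition of PEA-evoked calcium signal, max/basal emission ratio | Control set: DMSO-only wells and EC80 β-PEA-stimulated wells | Repeats: Singlicate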
TAAR1 ag: human TAAR1 agonists, primary screen, Fluo-8 calcium fluorescence, CHO RD-HGA16 cells; vehicle wells 0%, saturating PEA agonist 100%; activation, % at 3 µM; hit rate 0.99% among 360,000; AID 624467, 2012;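 active = activation above the mean activation of all test compounds in the run plus 3 SD, cut at about 38% in these data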
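System: CHO-derived RD-HGA16 cells with stable Gα16 and human TAAR1. Times: 17-24 h plating, Fluo-8 75 min 37 °C, 30 min RT. Measured by: calcium-sensitive Fluo-8 signal, excitation 470-495, emission 515-575 nm. Read-out basis: % activation relative to PEA EC100 response. Control set: DMSO and PEA EC100. Repeats: no replicates (n 1).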
CHO parental Ca: ATP-evoked calcium signal inhibitors, parental CHO, primary screen, counter-screen for OX1R antagonist project, cell-based, fluorescence, Fluo-8 calcium dye. inhibition, % at 5.6 µM. parental CHO-K1, ATP-induced calcium, Fluo-8 fluorescence. hit rate 0.63% among 330,000;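 active = inhibition above that plate's mean sample inhibition plus 3 SD, cut at about 26% in these data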;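 also: 0% = ATP-challenged DMSO wells and 100% = DMSO wells without ATP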
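Test system: parental CHO cells; detection: calcium-sensitive Fluo-8 fluorescence; evaluation: percent inhibition of calcium signal; also added: ATP as calcium-mobilizing challenge; repeats: one well per compound; control set: ATP-challenged DMSO wells low, unchallenged DMSO wells high; compound: single nominal dose of 5.6 µM per compound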
OX1R antag-2: OX1R (HCRTR1) antagonists, primary screen, fluorescence, CHO/OX1R cells, Fluo-8 calcium, orexin A; Orexin/Hypocretin receptor type 1 (Homo sapiens), O43613; Fluo-8 calcium fluorescence; inhibition, % at 5 µM; hit rate 0.43% among 330,000; AID 434989, 2010;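 active = inhibition above its plate's threshold, mean inhibition of all tested compounds on the plate plus 3 SD, cut at about 37% in these data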;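 also: 0% = orexin A challenge wells and 100% = SB-334867-A antagonist wells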
An asterisk follows results filed as active; . = not tested or not shown.

SMILES | GPR7 antagonist | OX1R antag-1 | TAAR1 antagonist | TAAR1 ag | CHO parental Ca | OX1R antag-2
O=C(c1ccoc1)N1CCC2(CC1)Oc1ccc(Cl)cc1C(=O)C21CC(c2ccccc2)=NO1 (centres undefined) | . | 18.4 | 33.3 | 13.4 | -13.1 | -7.9
CCN(CC)S(=O)(=O)c1ccc(Cl)c(NC(=O)COc2ccc(OC)cc2)c1 | 1.1 | 12.9 | 57.6* | 26.8 | 20.6 | 1.7
CC1(CNC(=O)C(=O)NCC2(C)CO2)CO1 (centres undefined) | . | . | -1.9 | 3.7 | . | .
Cn1cc([N+](=O)[O-])c(C(=O)Nc2nc(-c3ccc(Cl)cc3)cs2)n1 | 8.4 | 18.4 | 67.4* | 39.8* | 56.3* | 40.5*
CC(O)CNc1ccc([N+](=O)[O-])cc1S(=O)(=O)N1CCOCC1 (centres undefined) | -7.9 | 21.7 | -8.8 | -0.8 | -9.8 | 3.0
Cc1ccc(C(C)(O)CS(=O)(=O)Cc2ccccc2)cc1 (centres undefined) | -6.6 | -9.6 | -1.0 | -0.9 | -13.2 | -26.2
CC(C)(C)S(=O)N1Cc2cc(C(=O)NCC(F)(F)F)nc(-c3cccc(-c4cccc(F)c4)c3)c2[C@H]1CCO (some centres undefined) | . | . | 62.0* | 10.1 | . | .
CC(CNC(=O)[C@@H](Cc1ccccc1)NC(=O)[C@H]1O[C@@H](n2ccc(=O)[nH]c2=O)[C@H](O)[C@@H]1O)c1ccccc1 (some centres undefined) | . | . | 5.4 | 1.0 | . | .
Cc1[nH]c2ccccc2c1/C=N/NC(=O)c1cc(-c2cccs2)[nH]n1 | -4.8 | 57.2* | 57.6* | 15.8 | -10.0 | -0.1
COc1ccc2nc(C(F)(F)C(F)(F)F)c(C#N)c(N)c2c1 | -13.4 | 3.2 | 4.9 | 42.3* | -3.7 | 5.7
COCCNC(=O)C1(C)CCCN(Cc2ccc(-n3ccnc3)cc2)C1 (centres undefined) | . | . | -7.1 | 0.2 | . | .
Cc1ccc(-n2c(Cl)c(Cl)nc(Cl)c2=O)cc1 | 52.5* | 16.2 | . | . | 23.4 | 16.4
COc1cccc(CNC(=O)[C@@H]2CCCN2C(=O)OC(C)(C)C)c1 | . | . | -16.2 | 5.1 | . | .
CCOC(=O)c1sc(N)c(C#N)c1CSc1nc2ccc(OCC)cc2[nH]1 | -0.5 | 47.0* | -23.6 | -1.7 | -18.4 | -20.6
COc1cccc(C2NC(=S)N(Cc3ccc(Br)cc3)C(C)=C2C(C)=O)c1 (centres undefined) | . | . | 18.6 | 1.3 | . | .
Cn1cc(-c2coc3c(C(=O)NCc4cccc(Cl)c4)cccc23)cn1 | . | . | -5.0 | 5.3 | . | .
CCOc1ccc2oc(C(=O)Nc3ccc(N4CCOCC4)cc3)c(C)c2c1 | -10.7 | 36.0 | 50.3* | 18.5 | -5.4 | -28.6
CCC(Cc1ccccc1)OC(=O)c1ccccc1C(=O)O (centres undefined) | . | . | -10.7 | 4.9 | . | .
O=C(c1ccc(NS(=O)(=O)c2cccc([N+](=O)[O-])c2)cc1)N1CCCCCC1 | . | 23.8 | -5.4 | 4.2 | -9.8 | -21.7
CCN1CCN(c2ccc(NC(=O)COc3ccc(Cl)cc3C)cc2)CC1 | . | 9.5 | 2.2 | 9.1 | -23.2 | -24.9
O=C(CN1CCN(c2ccccc2O)CC1)Nc1cc([N+](=O)[O-])ccc1Cl | -9.7 | 57.9* | -11.6 | 4.3 | -18.7 | -5.5
COc1ccc([C@@H]2CC=C(C(=O)O)[C@H](c3ccc(F)cc3)N2S(=O)(=O)c2ccccc2C)cc1 | . | 35.3 | -1.6 | 4.6 | -18.1 | -26.1
O=C(Nc1cccnc1)c1cc(-c2cccs2)on1 | 7.4 | 17.9 | 9.5 | 5.7 | -1.4 | -18.2
c1cncc(CN2CCN(c3cc(-c4cnc5ccccc5c4)nc4ccnn34)CC2)c1 | . | . | -2.9 | 2.5 | . | .
c1ccc(-c2cn(C[C@H]3CC[C@@H]([C@@H]4CC[C@H](Cn5cc(-c6ccccc6)nn5)O4)O3)nn2)cc1 | 8.7 | 36.0 | 8.6 | 12.9 | -23.6 | -42.7
SMILES | GPR7 antagonist | OX1R antag-1 | TAAR1 antagonist | TAAR1 ag | CHO parental Ca | OX1R antag-2
O=C(c1sc(N2CCOCC2)nc1-c1ccccc1)N1CCCCC1 | 11.4 | 26.0 | -5.1 | -0.7 | -18.5 | -17.1
CC(C)(C)S(=O)N1Cc2cn(Cc3ccccc3)c(=O)cc2[C@@H]1CCO (some centres undefined) | . | . | 0.4 | 2.4 | . | .
O=C(NCc1ccco1)C(c1ccco1)N(Cc1cccs1)C(=O)Cn1nnc2ccccc21 (centres undefined) | -6.5 | 24.6 | 8.7 | 6.4 | -17.6 | -22.9
NC(=O)c1cc([N+](=O)[O-])ccc1NCC1CCCCC1 | . | -2.2 | -15.3 | 37.6* | -19.2 | -20.5
O=c1c2ccccc2oc2ccc(NCCCN3CCOCC3)cc12 | 3.4 | 22.8 | -2.5 | 3.4 | -10.8 | -15.7
CCOCC(=O)Nc1c(C(=O)Nc2ccccc2OC)oc2ccccc12 | 8.2 | 0.9 | 8.6 | 4.7 | -7.7 | -3.1
O=C(Oc1ccc[nH]c1=O)c1cc([N+](=O)[O-])cc([N+](=O)[O-])c1 | -7.0 | 68.5* | -22.4 | 0.4 | 7.5 | 0.0
Cc1cc(N)n(Cc2ccc(Cl)cc2)n1 | 0.8 | 39.2* | -4.7 | 2.4 | -31.9 | -5.2
Cc1ccc(C(C)C)c(OCCNCCc2ccccc2)c1 | 19.6 | 3.0 | 24.9 | 43.9* | -3.3 | -15.7
COc1ccccc1COCC(O)CNCCc1ccc(C(F)(F)F)cc1 (centres undefined) | 19.1 | -7.4 | -14.0 | 13.1 | -10.8 | -16.2
Cc1ccc2n(n1)c(=O)c(Cc1ccccc1)c([O-])[n+]2-c1ccccc1 | -3.3 | 48.1* | 20.8 | -0.4 | 1.8 | -6.1
CN(C)c1ccc(/C=C/C(=O)c2cccnc2)cc1 | 11.9 | 4.4 | 9.1 | 32.4 | 49.5* | 68.0*
CCOC(=O)N1CCN(CCC(=O)c2ccc(Cl)cc2)CC1 | -6.3 | 38.2 | -6.0 | 37.5* | -9.2 | -5.8
COc1ccc(CCNC(=O)CSc2nnc(-c3ccccc3)o2)cc1OC | . | 11.9 | -9.9 | 1.5 | -3.7 | -20.0
COc1ccc(S(=O)(=O)N(C)CC(=O)Nc2ccc(C(F)(F)F)cc2)cc1Cl | 3.2 | 14.2 | -18.4 | 5.2 | 31.7* | -8.0
O=C(CNC(=O)c1ccccc1Br)N/N=C/c1cc(Br)ccc1O | -2.9 | 14.4 | 5.7 | 22.7 | -15.2 | -32.9
CC(Oc1ccc(F)cc1)C(=O)Nc1ccc(S(=O)(=O)NC2=NCCCCC2)cc1 (centres undefined) | . | 1.3 | 19.8 | 44.2* | 0.7 | 6.7
O=C(NCc1ccc2c(c1)OCO2)c1cc([N+](=O)[O-])ccc1N1CCCCC1 | 36.6* | 26.5 | 41.5 | 3.3 | -18.6 | -20.6
CSCCC(NS(=O)(=O)c1ccc(Cl)cc1)C(=O)OCc1cccc(Cl)c1 (centres undefined) | -3.7 | 11.9 | 18.3 | 1.1 | 41.1* | -11.9
